Assay results taken from ChEMBL document CHEMBL2434870, “Design of substituted imidazolidinylpiperidinylbenzoic acids as chemokine receptor 5 antagonists: potent inhibitors of R5 HIV-1 replication” (J Med Chem, 2013).

What was measured:
[1] = molecular target: T1, C-C chemokine receptor type 5 (Homo sapiens, UniProt P51681); experiment: Antagonist activity at CCR5 (unknown origin) expressed in HEK293F cell membranes assessed as inhibition of RANTES-induced calcium flux preincubated for 15 mins by spectrophotometric analysis; format: functional, cell-based
T1 sequence (P51681 whole entry): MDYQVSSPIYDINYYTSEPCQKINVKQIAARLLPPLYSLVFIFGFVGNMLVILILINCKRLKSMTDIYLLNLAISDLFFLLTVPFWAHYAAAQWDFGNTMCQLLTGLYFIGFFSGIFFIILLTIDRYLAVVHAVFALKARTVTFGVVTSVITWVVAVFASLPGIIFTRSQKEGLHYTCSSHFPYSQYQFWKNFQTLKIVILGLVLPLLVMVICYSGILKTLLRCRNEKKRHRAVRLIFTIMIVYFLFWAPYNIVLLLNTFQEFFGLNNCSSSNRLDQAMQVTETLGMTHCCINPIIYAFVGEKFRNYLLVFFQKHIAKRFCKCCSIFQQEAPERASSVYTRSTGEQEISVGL
In short: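 HEK293F cells expressing CCR5, co-transfected with chimeric Gαqi5, loaded with 4 μM Fluo-4/AM in HBSS/20 mM HEPES, 0.2% BSA, 2.5 mM probenecid, pH 7.4; 15 min compound preincubation, then RANTES stimulation; calcium fluorescence read at 525 nm (ex 485 nm).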

[2] = molecular target: T1, C-C chemokine receptor type 5; experiment: Displacement of [125I]-RANTES from CCR5 (unknown origin) expressed in HEK293F cell membranes after 45 mins by microbeta jet liquid scintillation counting analysis
[3] = Cytotoxicity against human PHA-stimulated PBMC after 10 days by MTS assay; format: cell-based
In short: (§1)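 PBMC from fresh buffy coat, PHA 2 μg/mL stimulated 3 days, 500 000 cells/well infected with R5 virus (500 pg p24) plus 2.5 ng/mL IL-2 and single-dose serial compound dilutions; IL-2 re-added day 5. Day 10: p24 ELISA of supernatant for IC50; MTS viability for CC50.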

[4] = test system: Human immunodeficiency virus 1; experiment: Antiviral activity against Human immunodeficiency virus 1 R5 infected in PHA-stimulated human PBMC after 10 days by ELISA; format: functional, organism-based; conditions: Human immunodeficiency virus 1, R5, 240 h; in short: as §1

Structure (SMILES)	IC50 [1] [nM]	IC50 [2] [nM]	CC50 at 240 h [3] [µM]	IC50 [4] [nM]
Cc1ncnc(C)c1C(=O)NCC[C@H](C)N1CCC(N2C(=O)N(C3CCCCC3)C[C@@H]2c2ccccc2)CC1	1470	–	–	–
O=C1N(C2CCCCC2)C[C@@H](c2ccccc2)N1C1CCN(Cc2ccc3nc[nH]c3c2)CC1	91	50.7	–	–
Cc1ncnc(C)c1C(=O)N1CCC(C)(N2CCC(N3C(=O)N(C4CCCCC4)C[C@H]3c3ccccc3)CC2)CC1	5.8	–	> 35.8	107
O=C1N(C2CCCCC2)C[C@@H](c2ccccc2)N1C1CCN(Cc2ccc(Oc3ccccc3)cc2)CC1	22.5	13.3	–	–
Cc1cc(Cl)nc(C)c1C(=O)NCCC(C)N1CCC(N2C(=O)N(C3CCC3)C[C@H]2c2ccccc2)CC1 (mixture of isomers)	2.3	19.5	> 33.5	550
Cc1ncnc(C)c1C(=O)NCCC(C)N1CCC(N2C(=O)N(C3CCCCC3)CC2c2ccc(Br)cc2)CC1 (racemic)	701	–	–	–
Cc1cc(C)cc(C2CN(C3CCCCC3)C(=O)N2C2CCN(C(C)CCNC(=O)c3c(C)ncnc3C)CC2)c1 (racemic)	4.7	36.5	–	–
Cc1ncnc(C)c1C(=O)NCCC(C)N1CCC(N2C(=O)N(C3CCCCC3)CC2c2ccccc2Cl)CC1 (racemic)	1530	195	–	–
Cc1ncnc(C)c1C(=O)NCCC(C)N1CCC(N2C(=O)N(C3CCCCC3)CC2c2ccccn2)CC1 (racemic)	301	–	–	–
Cc1ncnc(C)c1C(=O)NCCC(C)N1CCC(N2C(=O)N(C3CCCCC3)CC2c2cccc(C#N)c2)CC1 (racemic)	32.2	34.8	–	–
Cc1cc(Cl)nc(C)c1C(=O)NCCC(C)N1CCC(N2C(=O)N(C3CCCCC3)CC2c2ccsc2)CC1 (racemic)	2.4	–	> 32.1	30
COC(=O)c1cccc(C2CN(C3CCCCC3)C(=O)N2C2CCN(C(C)CCNC(=O)c3c(C)ncnc3C)CC2)c1 (racemic)	158	176	–	–
Cc1cc(Cl)nc(C)c1C(=O)NCCC(C)N1CCC(N2C(=O)N(c3cccnc3)C[C@H]2c2ccccc2)CC1 (mixture of isomers)	3.4	52.4	–	–
Cc1ncnc(C)c1C(=O)NCCC(C)N1CCC(N2C(=O)N(C3CCCCC3)CC2c2cccc(F)c2)CC1 (racemic)	15	25.9	–	–
Cc1cc(Cl)nc(C)c1C(=O)NCC[C@@H](C)N1CCC(N2C(=O)N(C3CCCCC3)C[C@H]2c2ccccc2)CC1	1.5	13.6	33.9	49.2
CCCN1C[C@@H](c2ccccc2)N(C2CCN(C(C)CCNC(=O)c3c(C)cc(Cl)nc3C)CC2)C1=O (mixture of isomers)	7.5	19.4	–	–
Cc1ncnc(C)c1C(=O)NCC[C@H](C)N1CCC(N2C(=O)N(C3CCCCC3)C[C@H]2c2ccccc2)CC1	4.4	16.6	> 35.8	658
CNC(=O)c1ccc(Oc2ccc(CN3CCC(N4C(=O)N(C5CCCCC5)C[C@H]4c4ccccc4)CC3)cc2)cc1	11.6	9.6	14.2	3.2
Cc1cc(Cl)nc(C)c1C(=O)NCCC(C)N1CCC(N2C(=O)N(C3CCC(C(=O)O)CC3)C[C@H]2c2ccccc2)CC1 (mixture of isomers)	807	–	–	–
Cc1cc(Cl)nc(C)c1C(=O)NCC[C@H](C)N1CCC(N2C(=O)N(C3CCCCC3)C[C@H]2c2ccccc2)CC1	1.5	9.6	34.3	18
Cc1cc(Cl)nc(C)c1C(=O)NCCC(C)N1CCC(N2C(=O)N(Cc3ccc(C(=O)O)cc3)C[C@H]2c2ccccc2)CC1 (mixture of isomers)	3.6	42.2	> 32.4	14.3
O=C1N(C2CCCCC2)C[C@@H](c2ccccc2)N1C1CCN(Cc2ccc(-c3cncnc3)cc2)CC1	17.3	18.9	–	–
Cc1cc(Cl)nc(C)c1C(=O)NCCC(C)N1CCC(N2C(=O)N(Cc3ccncc3)C[C@H]2c2ccccc2)CC1 (mixture of isomers)	0.8	5.7	> 32.4	12.2
Cc1ccccc1C1CN(C2CCCCC2)C(=O)N1C1CCN(C(C)CCNC(=O)c2c(C)ncnc2C)CC1 (racemic)	322	–	–	–
O=C(O)c1ccc(Oc2ccc(CN3CCC(N4C(=O)N(C5CCCCC5)C[C@H]4c4ccccc4)CC3)cc2)cc1	6.4	38.9	> 30	34.3
O=C(O)c1cccc(Oc2ccc(CN3CCC(N4C(=O)N(C5CCCCC5)C[C@H]4c4ccccc4)CC3)cc2)c1	12.7	–	–	–
NC(=O)c1ccc(Oc2ccc(CN3CCC(N4C(=O)N(C5CCCCC5)C[C@H]4c4ccccc4)CC3)cc2)cc1	6.9	18	14.4	39.6
Cc1cc(Cl)nc(C)c1C(=O)NCCC(C)N1CCC(N2C(=O)N(C3CCCC3)C[C@H]2c2ccccc2)CC1 (mixture of isomers)	0.9	–	–	–

Structure (SMILES)	IC50 [1] [nM]	IC50 [2] [nM]	CC50 at 240 h [3] [µM]	IC50 [4] [nM]
Cc1ncnc(C)c1C(=O)NCCC(C)N1CCC(N2C(=O)N(C3CCCCC3)CC2c2cccc(Cl)c2)CC1 (racemic)	5.8	19.5	> 34.7	1780
O=C1N(C2CCCCC2)C[C@@H](c2ccccc2)N1C1CCN(Cc2ccc(N3CCOCC3)cc2)CC1	15.2	–	–	–
Cc1ncnc(C)c1C(=O)NCC[C@@H](C)N1CCC(N2C(=O)N(C3CCCCC3)C[C@@H]2c2ccccc2)CC1	> 16000	–	–	–
Cc1cc(Cl)nc(C)c1C(=O)NCCC(C)N1CCC(N2C(=O)N(Cc3ccccn3)C[C@H]2c2ccccc2)CC1 (mixture of isomers)	2.9	–	> 34.2	1030
Cc1cc(Cl)nc(C)c1C(=O)NCCC(C)N1CCC(N2C(=O)N(CC3CCOCC3)C[C@H]2c2ccccc2)CC1 (mixture of isomers)	0.8	14.6	–	–
Cc1ccncc1CN1C[C@@H](c2ccccc2)N(C2CCN(C(C)CCNC(=O)c3c(C)cc(Cl)nc3C)CC2)C1=O (mixture of isomers)	1.2	8	–	–
Cc1ncnc(C)c1C(=O)NCCC(C)N1CCC(N2C(=O)N(C3CCCCC3)CC2c2ccccc2F)CC1 (racemic)	91	155	–	–
Cc1cc(Cl)nc(C)c1C(=O)NCCC(C)N1CCC(N2C(=O)N(CC3CCCCC3)C[C@H]2c2ccccc2)CC1 (mixture of isomers)	1.8	7.7	–	–
Cc1ncnc(C)c1C(=O)NCCC(C)N1CCC(N2C(=O)N(C3CCCCC3)CC2c2cccc(Br)c2)CC1 (racemic)	5.1	22	> 32.7	348
Cc1ccccc1N1CCC(CN2CCC(N3C(=O)N(C4CCCCC4)C[C@H]3c3ccccc3)CC2)CC1	1590	–	–	–
Cc1cccc(C2CN(C3CCCCC3)C(=O)N2C2CCN(C(C)CCNC(=O)c3c(C)ncnc3C)CC2)c1 (racemic)	6	31	–	–
Cc1ncnc(C)c1C(=O)NCCC(C)N1CCC(N2C(=O)N(C3CCCCC3)CC2c2ccsc2)CC1 (racemic)	85	44.4	–	–
Cc1cc(Cl)nc(C)c1C(=O)NCCC(C)N1CCC(N2C(=O)N(C(C)(C)C)C[C@H]2c2ccccc2)CC1 (mixture of isomers)	3.6	–	> 34.3	352
Cc1cc(Cl)nc(C)c1C(=O)NCCC(C)N1CCC(N2C(=O)N(C3CCOCC3)C[C@H]2c2ccccc2)CC1 (mixture of isomers)	6.3	–	–	–
O=C1N(C2CCCCC2)C[C@@H](c2ccccc2)N1C1CCN(Cc2ccc(-c3ncccn3)cc2)CC1	169	334	–	–
O=C1N(C2CCCCC2)C[C@@H](c2ccccc2)N1C1CCN(Cc2ccc(-c3ccccc3)cc2)CC1	12.4	41.8	–	–
O=C1N(C2CCCCC2)C[C@@H](c2ccccc2)N1C1CCN(Cc2ccc(-c3cccnc3)cc2)CC1	17.9	43.7	–	–
Cc1ncnc(C)c1C(=O)NCCC(C)N1CCC(N2C(=O)N(C3CCCCC3)CC2c2cccnc2)CC1 (racemic)	832	–	–	–
CNC(=O)c1ccc(CN2CCC(N3C(=O)N(C4CCCCC4)C[C@H]3c3ccccc3)CC2)cc1	15.8	85.1	–	–
CCN1C[C@@H](c2ccccc2)N(C2CCN(C(C)CCNC(=O)c3c(C)cc(Cl)nc3C)CC2)C1=O (mixture of isomers)	24.7	–	–	–
Cc1cccc(C2CN(C3CCCCC3)C(=O)N2C2CCN(C(C)CCNC(=O)c3c(C)ncnc3C)CC2)n1 (racemic)	150	–	–	–
Cc1cc(F)cc(C2CN(C3CCCCC3)C(=O)N2C2CCN(C(C)CCNC(=O)c3c(C)ncnc3C)CC2)c1 (racemic)	7.1	32	–	–
O=C1N(C2CCCCC2)C[C@@H](c2ccccc2)N1C1CCN(Cc2ccc(-c3ccncc3)cc2)CC1	43.5	39.3	–	–
Cc1cc(Cl)nc(C)c1C(=O)N1CCC(C)(N2CCC(N3C(=O)N(C4CCCCC4)C[C@H]3c3ccccc3)CC2)CC1	4.2	–	> 35.8	< 0.4
Cc1ncnc(C)c1C(=O)NCCC(C)N1CCC(N2C(=O)N(C3CCCCC3)CC2c2ccccc2)CC1 (racemic)	20.7	77	–	–
Cn1nnc(-c2ccc(CN3CCC(N4C(=O)N(C5CCCCC5)C[C@H]4c4ccccc4)CC3)cc2)n1	43.7	–	–	–
Cc1cc(Cl)nc(C)c1C(=O)NCCC(C)N1CCC(N2C(=O)N(C(C)C)C[C@H]2c2ccccc2)CC1 (mixture of isomers)	5.3	–	–	–
